Consider six molecules from ChEMBL document CHEMBL1143723, “Antiproliferative cardenolides of an Elaeodendron sp. from the Madagascar rain forest(1)” (J Nat Prod, 2007).

As a reminder, the pIC50 is the negative decadic logarithm of the IC50, by convention in mol/L. A lower pIC50 goes with a large IC50.

Common to all, as to format: functional, cell-based
In one test the test system is A2780. In words: Antiproliferative activity against human A2780 cells.
The test system of a further test is U-937. In words: Antiproliferative activity against human U937 cells. The essentials: (§1)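 Cultured human cancer lines (MDA-MB-435 breast, HT-29 colon, H522-T1 non-small cell, U937 histiocytic lymphoma) were exposed to compound, and growth was read by luminescence. The method follows an earlier report, with luminescence measured on a multilabel reader.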
The next test has as its system HT-29. In words: Antiproliferative activity against human HT29 cells. The essentials:
as §1

Test [1] can be described thus: Antiproliferative activity against human H522T1 cells. The conditions noted are these: H522-T1. Put shortly: as §1
The subject of the next test is MDA-MB-435. In words: Antiproliferative activity against human MDA-MB-435 cells. The essentials:
as §1

pIC50: −log10 of the molar value.

As to `CO[C@H]1CCO[C@@H](O[C@@H]2C=C3CC[C@@H]4[C@H](CC[C@]5(C)[C@@H](C6=CC(=O)OC6)CC[C@]45O)[C@@]3(C)C[C@H]2O)[C@H]1O`, the pIC50 in the test with A2780 was 5.60.

For the molecule `CO[C@H]1CCO[C@H]2O[C@@H]3C=C4CC[C@@H]5[C@H](CC[C@]6(C)[C@@H](C7=CC(=O)OC7)CC[C@]56O)[C@@]4(C)C[C@H]3O[C@]21O` [ELAEODENDROSIDE B], the negative-log IC50 (pIC50) in the test with U-937 was 7.30; in the test on A2780, 7.72; with HT-29, 7.10; in test [1] it was 7.10; in the test on MDA-MB-435 it was 6.82.

The molecule `CO[C@H]1CCO[C@H]2O[C@@H]3C=C4CC[C@@H]5[C@H](CC[C@]6(C)[C@@H](C7=CC(=O)OC7)[C@@H](OC(C)=O)C[C@]56O)[C@@]4(C)C[C@H]3O[C@]21O` [ELAEODENDROSIDE F] showed a pIC50 in the test on A2780 of 6.72.

On to `CO[C@@H]1CCO[C@H]2O[C@@H]3C=C4CC[C@@H]5[C@H](CC[C@]6(C)[C@@H](C7=CC(=O)OC7)[C@@H](OC(C)=O)C[C@]56O)[C@@]4(C)C[C@H]3O[C@]21O` [ELAEODENDROSIDE G], for which the negative-log IC50 (pIC50) in the test on A2780 is 7.00.

Regarding `CO[C@@H]1C[C@@H](C)O[C@H]2O[C@@H]3C=C4CC[C@@H]5[C@H](CC[C@]6(C)[C@@H](C7=CC(=O)OC7)[C@@H](OC(C)=O)C[C@]56O)[C@@]4(C)C[C@H]3O[C@]21O` [ELAEODENDROSIDE T], the pIC50 was 6.82 with U-937; 7.07 in the test on A2780; 6.74 in the test on HT-29; 6.74 in test [1]; 6.43 in the test with MDA-MB-435.

In the test with A2780, `CO[C@H]1CCO[C@@H](O[C@@H]2C=C3CC[C@@H]4[C@H](CC(=O)[C@]5(C)[C@@H](C6=CC(=O)OC6)CC[C@]45O)[C@@]3(C)C[C@H]2O)[C@H]1O` [ELAEODENDROSIDE U] gave a pIC50 of 4.52.
